Experimental findings from ChEMBL document CHEMBL1125210, “Benzylated 1,2,3-triazoles as anticoccidiostats” (J Med Chem, 1991) are described below.

The species entered for series [1] is Gallus gallus. Put plainly: The compound was tested for anti-coccidial activity in chicken against Eimeria tenella. Format: organism-based. Conditions: in vivo. Summed up:
(§1)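 Test article mixed into the feed at the stated rates and given to 3-day-old chicks infected with […]. Each Eimeria species was inoculated separately. Activity was scored as percent suppression of oocyst output relative to infected, unmedicated controls. Toxicity was judged from average weight gain relative to uninfected controls.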

The species entered for series [2] is Gallus gallus. Put plainly: The compound was tested for anti-coccidial activity in chicken against Eimeria acervulina. Format: organism-based. Conditions: in vivo. A digest of the protocol: (§2)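 3-Day-old chicks infected separately with E. tenella or E. acervulina; test compound given mixed in the feed at the stated rates. Activity was scored as percent suppression of oocyst production versus infected, unmedicated controls. Toxicity was judged from average weight gain relative to uninfected controls.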

Series [3] is filed under the species Gallus gallus. Put plainly: The compound was tested for anti-coccidial activity in chicken against Eimeria necatrix (Aquet) measured at dose 7.5 (ppm in diet). Format: functional.
The species entered for series [4] is Gallus gallus. The series is described as follows: The compound was tested for anti-coccidial activity in chicken against Eimeria praecox (DP-785) measured at dose 15 (ppm in diet). Format: functional.
The species entered for series [5] is Gallus gallus. The series is described as follows: The compound was tested for anti-coccidial activity in chicken against Eimeria praecox (DP-785) measured at dose 30 (ppm in diet). Format: functional.
For series [6], the species on record is Gallus gallus. Put plainly: The compound was tested for anti-coccidial activity in chicken against Eimeria praecox (DP-785) measured at dose 45 (ppm in diet). Format: functional.
Another series deals with Eimeria acervulina. The series is described as follows: Anticoccidial activity in chicken against Eimeria acervulina. Format: functional. Also noted: Reduction: concentration or dose not given beside the values. Summed up: as §2
The species entered for series [7] is Gallus gallus. The series is described as follows: The compound was tested for anti-coccidial activity in chicken against Eimeria acervulina (DP-761) measured at dose 60 (ppm in diet). Format: functional.
Series [8] is filed under the species Gallus gallus. The series is described as follows: The compound was tested for anti-coccidial activity in chicken against Eimeria acervulina (DP-761) measured at dose 7.5 (ppm in diet). Format: functional.
Series [9] is filed under the species Gallus gallus. The series is described as follows: The compound was tested for anti-coccidial activity in chicken against Eimeria brunetti (FS-103) measured at dose 15 (ppm in diet). Format: functional.
The species entered for series [10] is Gallus gallus. The series is described as follows: The compound was tested for anti-coccidial activity in chicken against Eimeria brunetti (FS-103) measured at dose 30 (ppm in diet). Format: functional.
The species named for series [11] is Gallus gallus. Put plainly: The compound was tested for anti-coccidial activity in chicken against Eimeria brunetti (FS-103) measured at dose 45 (ppm in diet). Format: functional.
The species named for series [12] is Gallus gallus. Put plainly: The compound was tested for anti-coccidial activity in chicken against Eimeria brunetti (FS-103) measured at dose 60 (ppm in diet). Format: functional.
The species named for series [13] is Gallus gallus. The series is described as follows: The compound was tested for anti-coccidial activity in chicken against Eimeria brunetti (FS-103) measured at dose 7.5 (ppm in diet). Format: functional.
Series [14] is filed under the species Gallus gallus. The series is described as follows: The compound was tested for anti-coccidial activity in chicken against Eimeria maxima (DP-776) measured at dose 30 (ppm in diet). Format: functional.
The species named for series [15] is Gallus gallus. The series is described as follows: The compound was tested for anti-coccidial activity in chicken against Eimeria maxima (DP-776) measured at dose 45 (ppm in diet). Format: functional.
The species named for series [16] is Gallus gallus. The series is described as follows: The compound was tested for anti-coccidial activity in chicken against Eimeria maxima (DP-776) measured at dose 60 (ppm in diet). Format: functional.
The species named for series [17] is Gallus gallus. The series is described as follows: The compound was tested for anti-coccidial activity in chicken against Eimeria maxima (DP-776) measured at dose 7.5 (ppm in diet). Format: functional.
Series [18] is filed under the species Gallus gallus. Put plainly: The compound was tested for anti-coccidial activity in chicken against Eimeria praecox (DP-785) measured at dose 60 (ppm in diet). Format: functional.
Series [19] is filed under the species Gallus gallus. The series is described as follows: The compound was tested for anti-coccidial activity in chicken against Eimeria praecox (DP-785) measured at dose 7.5 (ppm in diet). Format: functional.
The test system of the next series is Eimeria tenella. The series is described as follows: Anticoccidial activity in chicken against E. tenella. Format: functional. Also noted: Reduction: concentration or dose not given beside the values. Summed up: as §2
For series [20], the species on record is Gallus gallus. Put plainly: The compound was tested for anti-coccidial activity in chicken against Eimeria tenella (DP-761) measured at dose 15 (ppm in diet). Format: functional. Summed up: as §1
The species entered for series [21] is Gallus gallus. Put plainly: The compound was tested for anti-coccidial activity in chicken against Eimeria acervulina (DP-761) measured at dose 15 (ppm in diet). Format: functional.
For series [22], the species on record is Gallus gallus. Put plainly: The compound was tested for anti-coccidial activity in chicken against Eimeria acervulina (DP-761) measured at dose 30 (ppm in diet). Format: functional.
For series [23], the species on record is Gallus gallus. The series is described as follows: The compound was tested for anti-coccidial activity in chicken against Eimeria acervulina (DP-761) measured at dose 45 (ppm in diet). Format: functional.
The species entered for series [24] is Gallus gallus. The series is described as follows: The compound was tested for anti-coccidial activity in chicken against Eimeria necatrix (Aquet) measured at dose 15 (ppm in diet). Format: functional.
For series [25], the species on record is Gallus gallus. The series is described as follows: The compound was tested for anti-coccidial activity in chicken against Eimeria necatrix (Aquet) measured at dose 30 (ppm in diet). Format: functional.
Series [26] is filed under the species Gallus gallus. The series is described as follows: The compound was tested for anti-coccidial activity in chicken against Eimeria necatrix (Aquet) measured at dose 45 (ppm in diet). Format: functional.
The species entered for series [27] is Gallus gallus. The series is described as follows: The compound was tested for anti-coccidial activity in chicken against Eimeria tenella (DP-761) measured at dose 30 (ppm in diet). Format: functional. Summed up: as §1
Series [28] is filed under the species Gallus gallus. The series is described as follows: The compound was tested for anti-coccidial activity in chicken against Eimeria tenella (DP-761) measured at dose 45 (ppm in diet). Format: functional. A digest of the protocol: as §1
For series [29], the species on record is Gallus gallus. Put plainly: The compound was tested for anti-coccidial activity in chicken against Eimeria tenella (DP-761) measured at dose 60 (ppm in diet). Format: functional. Summed up: as §1
The species entered for series [30] is Gallus gallus. The series is described as follows: The compound was tested for anti-coccidial activity in chicken against Eimeria tenella (DP-761) measured at dose 7.5 (ppm in diet). Format: functional. A digest of the protocol:
as §1

The species entered for series [31] is Gallus gallus. Put plainly: The compound was tested for anti-coccidial activity in chicken against Eimeria necatrix (Aquet) measured at dose 60 (ppm in diet). Format: functional.
For series [32], the species on record is Gallus gallus. Put plainly: The compound was tested for anti-coccidial activity in chicken against Eimeria maxima (DP-776) measured at dose 15 (ppm in diet). Format: functional.
The species entered for series [33] is Gallus gallus. The series is described as follows: The compound was tested for anti-coccidial activity in chicken against Eimeria praecox (DP-785) measured at dose 121 (ppm in diet). Format: functional.
The species entered for series [34] is Gallus gallus. Put plainly: The compound was tested for anti-coccidial activity in chicken against Eimeria acervulina (DP-761) measured at dose 121 (ppm in diet). Format: functional.
The species entered for series [35] is Gallus gallus. Put plainly: The compound was tested for anti-coccidial activity in chicken against Eimeria brunetti (FS-103) measured at dose 121 (ppm in diet). Format: functional.
The species named for series [36] is Gallus gallus. The series is described as follows: The compound was tested for anti-coccidial activity in chicken against Eimeria hagani (DP-786) measured at dose 121 (ppm in diet). Format: functional.
The species named for series [37] is Gallus gallus. Put plainly: The compound was tested for anti-coccidial activity in chicken against Eimeria maxima (DP-776) measured at dose 121 (ppm in diet). Format: functional.
The species named for series [38] is Gallus gallus. The series is described as follows: The compound was tested for anti-coccidial activity in chicken against Eimeria mitis (LS-84) measured at dose 121 (ppm in diet). Format: functional.
For series [39], the species on record is Gallus gallus. Put plainly: The compound was tested for anti-coccidial activity in chicken against Eimeria tenella (DP-761) measured at dose 121 (ppm in diet). Format: functional. A digest of the protocol:
as §1

With `NC(=O)c1c(N)nnn1Cc1cc(Cl)c(C(=O)c2ccc(Cl)cc2)c(Cl)c1`, the minimum effective dose in the series listed under Gallus gallus [1] and in the series listed under Gallus gallus [2] was more than 500 ppm each time.
Consider `NC(=O)c1nnn(Cc2cc(Cl)c(C(=O)c3ccc(Cl)cc3)c(Cl)c2)c1N` [CARBOXYAMIDOTRIAZOLE], for which the Reduction in the series filed under Gallus gallus [3] amounted to 12%; in the series filed under Gallus gallus [4], 98%; in the series listed under Gallus gallus [5] it was 100%; in the series filed under Gallus gallus [6], 100%; in the series with Eimeria acervulina, 90%; in the series listed under Gallus gallus [7], 99.9%. In addition, the Reduction in the series filed under Gallus gallus [8] worked out at 21%; in the series listed under Gallus gallus [9], 95%; in the series listed under Gallus gallus [10], 100%; in the series listed under Gallus gallus [11] it was 100%; in the series listed under Gallus gallus [12] it was 100%; in the series filed under Gallus gallus [13], 58%. For the same compound, the Reduction in the series listed under Gallus gallus [14] turned out to be 99.9%; in the series filed under Gallus gallus [15], 99.9%; in the series listed under Gallus gallus [16] it was 99.9%; in the series filed under Gallus gallus [17] it was 99.9%; in the series listed under Gallus gallus [18], 100%; in the series filed under Gallus gallus [19], 72%. For the same compound, the Reduction is on record as 80% in the series with Eimeria tenella; 83% in the series filed under Gallus gallus [20]; 98% in the series filed under Gallus gallus [21]; 99.9% in the series listed under Gallus gallus [22]; 99.9% in the series filed under Gallus gallus [23]; 88% in the series filed under Gallus gallus [24]. Further, the Reduction worked out at 100% in the series listed under Gallus gallus [25]; 100% in the series filed under Gallus gallus [26]; 98% in the series listed under Gallus gallus [27]; 99.9% in the series listed under Gallus gallus [28]; 99.9% in the series listed under Gallus gallus [29]; 60% in the series filed under Gallus gallus [30]. Also, the Reduction in the series filed under Gallus gallus [31] is given as 100%; in the series filed under Gallus gallus [32] it was 99.9%.
For `CC[C@@]1([C@@H]2O[C@@H]([C@H]3O[C@@](O)(CO)[C@H](C)C[C@@H]3C)C[C@@H]2C)CC[C@H]([C@]2(C)CC[C@]3(C[C@H](O)[C@@H](C)[C@@H]([C@@H](C)[C@@H](OC)[C@H](C)C(=O)O)O3)O2)O1` [MONENSIN], the Reduction in the series filed under Gallus gallus [33] stood at 19%; with Eimeria acervulina, 80%; in the series listed under Gallus gallus [34] it was 4%; in the series listed under Gallus gallus [35], 100%; in the series filed under Gallus gallus [36], 19%; in the series listed under Gallus gallus [37], 73%. Moreover, the Reduction in the series filed under Gallus gallus [38] turned out to be 72%; in the series on Eimeria tenella it was 80%; in the series filed under Gallus gallus [39], 100%.
